Converted amounts (≈) assume the structure as drawn.

Test [1] deals with Escherichia coli. The test can be described thus: Minimum inhibitory concentration against Escherichia coli DC2 (inoculum, 10e4 cfu per spot). The test is classed as functional. Put shortly: (§1)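 MIC in µg/mL, determined in Jewell and Permain growth medium with spot inoculation at 10^4 cfu per spot. P99 is described as a constitutive type I lactamase producer.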
Test [2] relates to Escherichia coli. In words: Minimum inhibitory concentration against Escherichia coli DCO (inoculum, 10e4 cfu per spot). The class given is functional. Put shortly: as §1
The subject of test [3] is Escherichia coli. In words: Minimum inhibitory concentration against Escherichia coli A8 (inoculum, 10e5 cfu per spot). The class given is functional. The method, boiled down:
(§2)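 MIC in µg/mL, determined in Jewell and Permain growth medium with spot inoculation at 10^5 cfu per spot.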

Test [4] deals with Enterobacter cloacae. The test can be described thus: Minimum inhibitory concentration against Enterobacter cloacae A13 (inoculum, 10e5 cfu per spot). The class given is functional. Put shortly:
as §2

Test [5] concerns Enterobacter cloacae. In words: Minimum inhibitory concentration against Enterobacter cloacae P99 (inoculum, 10e4 cfu per spot). The class given is functional. Put shortly:
as §1

The subject of test [6] is Klebsiella aerogenes. In words: Minimum inhibitory concentration against Klebsiella aerogenes X5L (inoculum, 10e4 cfu per spot). The test is classed as functional. The method, boiled down:
as §1

Test [7] has as its system Klebsiella aerogenes. In words: Minimum inhibitory concentration against Klebsiella aerogenes X6 (inoculum, 10e4 cfu per spot). The test is classed as functional. Put shortly: as §1
The next test deals with Klebsiella pneumoniae. In words: Minimum inhibitory concentration against Klebsiella pneumoniae A24 (inoculum, 10e5 cfu per spot). The test is classed as functional. The method, boiled down:
as §2

The subject of another test is Proteus mirabilis. In words: Minimum inhibitory concentration against Proteus mirabilis A18 (inoculum, 10e5 cfu per spot). The class given is functional. Put shortly: as §2
For a further test, the system named is Pseudomonas aeruginosa. In words: Minimum inhibitory concentration against Pseudomonas aeruginosa A21 (inoculum, 10e5 cfu per spot). The test is classed as functional. Put shortly:
as §2

For test [8], the system named is Staphylococcus aureus. The test can be described thus: Minimum inhibitory concentration against Staphylococcus aureus A4 (inoculum, 10e5 cfu per spot). The test is classed as functional. Put shortly:
as §2

In test [9] the test system is Staphylococcus aureus. In words: Minimum inhibitory concentration against Staphylococcus aureus A6 (inoculum, 10e5 cfu per spot). The test is classed as functional. The method, boiled down: as §2
The test system of the next test is Streptococcus pyogenes. The test can be described thus: Minimum inhibitory concentration against Streptococcus pyogenes (inoculum, 10e5 cfu per spot) A1. The class given is functional. Put shortly:
as §2

The next test concerns Serratia marcescens. The test can be described thus: Minimum inhibitory concentration against Serratia marcescens A16 (inoculum, 10e5 cfu per spot). The test is classed as functional. The method, boiled down: as §2
Test [10] has as its system Enterobacter cloacae. In words: Minimum inhibitory concentration against Enterobacter cloacae P99 (inoculum, 10e4 cfu per spot)(type I lactamase producer). The test is classed as functional. Put shortly:
as §1

Test [11] concerns Escherichia coli. In words: Minimum inhibitory concentration against Escherichia coli X4 (inoculum, 10e4 cfu per spot).
Another test concerns Proteus vulgaris. In words: Minimum inhibitory concentration against Proteus vulgaris Pv9 (inoculum, 10e5 cfu per spot).
In test [12] the test system is Escherichia coli. The test can be described thus: Minimum inhibitory concentration against Escherichia coli TEM X3 (inoculum, 10e4 cfu per spot)(TEM I type lactamase producer).

As usually defined, the MIC is the least concentration at which growth counts as inhibited. Lower therefore signals inhibition by little substance. Regarding `CC(=O)OCC1=C(C(=O)OC(c2ccccc2)c2ccccc2)N2C(=O)[C@@H](NC3=NCCN3)C2SC1` (stereo partly drawn), the MIC was 2 µg/mL (≈ 3.95 µM) with Escherichia coli [1]; 32 µg/mL (≈ 63.2 µM) against Escherichia coli [2]; 32 µg/mL (≈ 63.2 µM) against Escherichia coli [3]; 64 µg/mL (≈ 126 µM) against Enterobacter cloacae [4]; 32 µg/mL (≈ 63.2 µM) with Enterobacter cloacae [5]; 64 µg/mL (≈ 126 µM) in the test with Klebsiella aerogenes [6]. Moreover, the MIC against Klebsiella aerogenes [7] was 64 µg/mL (≈ 126 µM); with Klebsiella pneumoniae, 64 µg/mL (≈ 126 µM); against Proteus mirabilis it was 256 µg/mL (≈ 505 µM); in the test with Pseudomonas aeruginosa it was greater than 256 µg/mL; in the test on Staphylococcus aureus [8], greater than 256 µg/mL; in the test on Staphylococcus aureus [9], greater than 256 µg/mL. The MIC in the test on Streptococcus pyogenes was 32 µg/mL (≈ 63.2 µM); against Serratia marcescens it was 256 µg/mL (≈ 505 µM); in the test on Enterobacter cloacae [10], 64 µg/mL (≈ 126 µM); against Escherichia coli [11], 32 µg/mL (≈ 63.2 µM); in the test on Proteus vulgaris, greater than 256 µg/mL; in the test on Escherichia coli [12] it was 32 µg/mL (≈ 63.2 µM).

In the case of `CC1=C(C(=O)OC(c2ccccc2)c2ccccc2)N2C(=O)[C@@H](NC3=NC(C)C(C)N3)C2SC1` (stereo partly drawn), the MIC against Escherichia coli [1] worked out at 4 µg/mL (≈ 8.39 µM); against Escherichia coli [2] it was 4 µg/mL (≈ 8.39 µM); with Escherichia coli [3], 32 µg/mL (≈ 67.1 µM); with Enterobacter cloacae [4] it was 32 µg/mL (≈ 67.1 µM); with Enterobacter cloacae [5], 4 µg/mL (≈ 8.39 µM); against Klebsiella aerogenes [6] it was 32 µg/mL (≈ 67.1 µM). For the same molecule, the MIC is 16 µg/mL (≈ 33.6 µM) against Klebsiella aerogenes [7]; 16 µg/mL (≈ 33.6 µM) in the test on Klebsiella pneumoniae; greater than 256 µg/mL against Proteus mirabilis; greater than 256 µg/mL with Pseudomonas aeruginosa; greater than 256 µg/mL against Staphylococcus aureus [8]; greater than 256 µg/mL in the test with Staphylococcus aureus [9]. Besides, the MIC in the test on Streptococcus pyogenes was greater than 256 µg/mL; with Serratia marcescens it was greater than 256 µg/mL; against Enterobacter cloacae [10], 4 µg/mL (≈ 8.39 µM); against Escherichia coli [11] it was 4 µg/mL (≈ 8.39 µM); against Proteus vulgaris, greater than 256 µg/mL; in the test with Escherichia coli [12], 4 µg/mL (≈ 8.39 µM).

Regarding `CC(=O)Nc1ccc2[nH]c(N[C@@H]3C(=O)N4C(C(=O)OC(C)(C)C)=C(COC(C)=O)CSC34)nc2c1` (stereo partly drawn), the MIC is 0.12 µg/mL (≈ 0.239 µM) in the test on Escherichia coli [1]; 1 µg/mL (≈ 1.99 µM) against Escherichia coli [2]; 1 µg/mL (≈ 1.99 µM) against Escherichia coli [3]; greater than 256 µg/mL against Enterobacter cloacae [4]; 2 µg/mL (≈ 3.99 µM) against Enterobacter cloacae [5]; greater than 256 µg/mL against Klebsiella aerogenes [6]. In addition, the MIC with Klebsiella aerogenes [7] was 2 µg/mL (≈ 3.99 µM); with Klebsiella pneumoniae, 32 µg/mL (≈ 63.8 µM); in the test with Proteus mirabilis, 8 µg/mL (≈ 16 µM); against Pseudomonas aeruginosa it was greater than 256 µg/mL; in the test on Staphylococcus aureus [8] it was 256 µg/mL (≈ 510 µM); in the test on Staphylococcus aureus [9], 8 µg/mL (≈ 16 µM). Moreover, the MIC against Streptococcus pyogenes is 4 µg/mL (≈ 7.98 µM); in the test with Serratia marcescens, greater than 256 µg/mL; against Enterobacter cloacae [10], greater than 256 µg/mL; with Escherichia coli [11] it was 1 µg/mL (≈ 1.99 µM); in the test with Proteus vulgaris, 128 µg/mL (≈ 255 µM); against Escherichia coli [12] it was 16 µg/mL (≈ 31.9 µM).

Consider `CC(=O)OCC1=C(C(=O)OC(c2ccccc2)c2ccccc2)N2C(=O)[C@@H](Nc3nc4cc(CO)ccc4[nH]3)C2SC1` (stereo partly drawn), for which the MIC is 0.06 µg/mL (≈ 0.103 µM) with Escherichia coli [1]; 0.5 µg/mL (≈ 0.855 µM) with Escherichia coli [2]; 0.5 µg/mL (≈ 0.855 µM) against Escherichia coli [3]; greater than 256 µg/mL with Enterobacter cloacae [4]; 0.5 µg/mL (≈ 0.855 µM) with Enterobacter cloacae [5]; 128 µg/mL (≈ 219 µM) in the test on Klebsiella aerogenes [6]. Besides, the MIC is 1 µg/mL (≈ 1.71 µM) in the test on Klebsiella aerogenes [7]; 1 µg/mL (≈ 1.71 µM) against Klebsiella pneumoniae; 8 µg/mL (≈ 13.7 µM) against Proteus mirabilis; greater than 256 µg/mL against Pseudomonas aeruginosa; 64 µg/mL (≈ 109 µM) against Staphylococcus aureus [8]; 8 µg/mL (≈ 13.7 µM) with Staphylococcus aureus [9]. The MIC against Streptococcus pyogenes is 1 µg/mL (≈ 1.71 µM); against Serratia marcescens, greater than 256 µg/mL; against Enterobacter cloacae [10], greater than 256 µg/mL; against Escherichia coli [11], 0.5 µg/mL (≈ 0.855 µM); in the test on Proteus vulgaris, 128 µg/mL (≈ 219 µM); with Escherichia coli [12], 4 µg/mL (≈ 6.84 µM).

As to `CC(=O)OCC1=C(C(=O)OC(c2ccccc2)c2ccccc2)N2C(=O)[C@@H](Nc3nc4c(O)cccc4[nH]3)C2SC1` (stereo partly drawn), the minimum inhibitory concentration (MIC) against Escherichia coli [1] is 0.12 µg/mL (≈ 0.21 µM); against Escherichia coli [2] it was 0.5 µg/mL (≈ 0.876 µM); against Escherichia coli [3] it was 1 µg/mL (≈ 1.75 µM); in the test with Enterobacter cloacae [4], greater than 256 µg/mL; in the test with Enterobacter cloacae [5], 1 µg/mL (≈ 1.75 µM); with Klebsiella aerogenes [6] it was 256 µg/mL (≈ 449 µM). In addition, the MIC with Klebsiella aerogenes [7] is 1 µg/mL (≈ 1.75 µM); in the test on Klebsiella pneumoniae it was 8 µg/mL (≈ 14 µM); in the test with Proteus mirabilis, 16 µg/mL (≈ 28 µM); against Pseudomonas aeruginosa, greater than 256 µg/mL; against Staphylococcus aureus [8] it was 32 µg/mL (≈ 56.1 µM); against Staphylococcus aureus [9], 2 µg/mL (≈ 3.5 µM). The MIC with Streptococcus pyogenes is 2 µg/mL (≈ 3.5 µM); in the test on Serratia marcescens, 256 µg/mL (≈ 449 µM); against Enterobacter cloacae [10], greater than 256 µg/mL; against Escherichia coli [11], 0.5 µg/mL (≈ 0.876 µM); against Proteus vulgaris, 128 µg/mL (≈ 224 µM); in the test with Escherichia coli [12] it was 32 µg/mL (≈ 56.1 µM).

As for `CC(=O)OCC1=C(C(=O)OC(c2ccccc2)c2ccccc2)N2C(=O)[C@@H](Nc3nc4c(C)cccc4[nH]3)C2SC1` (stereo partly drawn), the minimum inhibitory concentration (MIC) against Escherichia coli [1] is 0.25 µg/mL (≈ 0.44 µM); against Escherichia coli [2] it was 8 µg/mL (≈ 14.1 µM); against Escherichia coli [3], 16 µg/mL (≈ 28.1 µM); in the test with Enterobacter cloacae [4], no less than 128 µg/mL; in the test with Enterobacter cloacae [5], 32 µg/mL (≈ 56.3 µM); in the test on Klebsiella aerogenes [6] it was no less than 128 µg/mL. Further, the MIC against Klebsiella aerogenes [7] is 16 µg/mL (≈ 28.1 µM); against Klebsiella pneumoniae, 8 µg/mL (≈ 14.1 µM); in the test on Proteus mirabilis, 8 µg/mL (≈ 14.1 µM); against Pseudomonas aeruginosa, no less than 128 µg/mL; with Staphylococcus aureus [8] it was 8 µg/mL (≈ 14.1 µM); in the test with Staphylococcus aureus [9], 4 µg/mL (≈ 7.03 µM). Further, the MIC was 8 µg/mL (≈ 14.1 µM) with Streptococcus pyogenes; no less than 128 µg/mL in the test on Serratia marcescens; no less than 128 µg/mL in the test on Enterobacter cloacae [10]; 8 µg/mL (≈ 14.1 µM) against Escherichia coli [11]; no less than 128 µg/mL against Proteus vulgaris; 32 µg/mL (≈ 56.3 µM) in the test on Escherichia coli [12].

The record behind these values is ChEMBL document CHEMBL1125626, “Synthesis and structure-activity relationship of new cephalosporins with amino heterocycles at C-7. Dependence of the antibacterial spectrum and beta-lactamase stability on the pKa of the C-7 heterocycle” (1991).
